Measurements gathered from unrelated publications.
Lines come from different studies, so protocols differ.
Target: Homeodomain-interacting protein kinase 1 (HIPK1, Homo sapiens, UniProt Q86Z02)

| Compound | effect on | mode | method | tested at | endpoint | value |
| --- | --- | --- | --- | --- | --- | --- |
| O=C(O)c1ccc2c(c1)nc(Nc1ccc(F)c(Cl)c1)c1ncncc12 | enzyme activity | inhibitor | radiometric | 1 µM | remaining activity | 6% |
| O=C1NC(=O)c2cc(Nc3ccc(F)cc3)c(Nc3ccc(F)cc3)cc21 | cell-free assay | – | – | 0.5 µM | remaining signal | 102% |
| CN1CC(Oc2cnc(C#N)cc2-c2ccn3nc(NC(=O)C4CC4)cc3c2)C1 | enzyme activity | inhibitor | – | 1 µM | inhibition | -3% |
| COc1cc2ncnc(Nc3ccc(F)c(Cl)c3)c2cc1OCCCN1CCOCC1 | cell-free assay | – | – | 0.5 µM | remaining signal | 97.6% |
| CC1=C(C#N)C(c2ccc3c(c2)c(NC(=O)c2ccccc2C)nn3C)C(C#N)=C(C)N1 | cell-free assay | – | competition with immobilised ligand | 1 µM | remaining binding | 71% |
| Cc1ccc(Nc2nccc(N(C)c3ccc4c(C)n(C)nc4c3)n2)cc1S(N)(=O)=O | enzyme activity | inhibitor | – | 10 µM | inhibition | 21% |
| C[C@H](c1ccc(F)cc1)N(Cc1cccc(C(=O)O)c1)C(=O)c1cnc2ccccc2c1 | cell-free assay | – | competition with immobilised ligand | 1 µM | remaining binding | 100% |
| O=C(O)c1ccc2c(c1)nc(NCc1ccccc1)c1ccncc12 | enzyme activity | inhibitor | radiometric | 1 µM | remaining activity | 76% |
| FC(F)(F)Oc1cccc(-c2cnc3ccc(-c4ccncc4)nn23)c1 | enzyme activity | inhibitor | radiometric | 1 µM | activity vs control | 29% |
| O=C(O)c1ccc2c(c1)nc(NCCc1cccc(Cl)c1)c1ncncc12 | enzyme activity | inhibitor | radiometric | 1 µM | remaining activity | 35% |
| Cc1cc(NC(=O)c2cccc3cc(-c4cccc5[nH]nc(N)c45)ccc23)ccc1F | enzyme activity | inhibitor | – | 0.1 µM | activity vs control | 95% |
| COc1cc2nccc(Oc3ccc(NC(=O)c4c5n(n(-c6ccc(F)cc6)c4=O)CCCC5)cc3)c2cc1OC | enzyme activity | inhibitor | – | 0.1 µM | inhibition | 12% |
| CNC(=O)c1cc(Oc2ccc(NC(=O)Nc3ccc(Cl)c(C(F)(F)F)c3)cc2)ccn1 | enzyme activity | inhibitor | – | 0.3 µM | inhibition | 14% |
| CS(=O)(=O)c1cc(C2(NC(=O)c3cncc4c3cnn4-c3ccc(F)cc3)CC2)ccn1 | cell-free assay | – | competition with immobilised ligand | 1 µM | remaining binding | 92% |
| O=C(O)c1ccc2c(c1)nc(NCCc1cccc(Cl)c1)c1ccncc12 | enzyme activity | inhibitor | radiometric | 1 µM | remaining activity | 20% |
| COc1cc2ncnc(Nc3ccc(Oc4ccccc4)cc3C)c2cc1OC | enzyme activity | inhibitor | – | 1 µM | inhibition | 1% |
| CCN(CC)CCNC(=O)c1c(C)[nH]c(/C=C2\C(=O)Nc3ccc(F)cc32)c1C | enzyme activity | inhibitor | – | 0.3 µM | inhibition | 26% |
| CN([C@@H]1CCc2c(CC(=O)O)c3cc(S(C)(=O)=O)ccc3n2C1)S(=O)(=O)c1ccc(F)cc1 | cell-free assay | – | competition with immobilised ligand | 1 µM | remaining binding | 77% |
| Cc1sc(C(=O)NC2COC2)cc1-n1cc(NC(=O)Nc2c(F)cccc2Cl)cn1 | enzyme activity | inhibitor | – | 10 µM | remaining activity | 116% |
| O=C(NCCCC1CCCCC1)c1ccc(CNC(=O)c2cnn(-c3ccccc3)c2C(F)(F)F)cc1 | cell-free assay | – | competition with immobilised ligand | 0.1 µM | remaining binding | 99% |
| CC/C(=N\NC(=O)NCc1cccc(O)c1)c1ccc(O)c(C)c1O | enzyme activity | inhibitor | – | 0.1 µM | inhibition | 6.3% |
| O=C(O)c1ccc2c(c1)nc(Nc1ccc(Cl)cc1)c1ccncc12 | enzyme activity | inhibitor | radiometric | 1 µM | remaining activity | 6% |
| FC(F)c1nc2ccccc2n1-c1nc(N2CCOCC2)nc(N2CCOCC2)n1 | enzyme activity | inhibitor | – | 10 µM | remaining activity | 100% |
| Cc1c[nH]c2nccc(Oc3c(F)cc(Nc4cc(Cl)nc(N)n4)cc3F)c12 | cell-free assay | – | competition with immobilised ligand | 0.1 µM | remaining binding | 100% |
| O=C(O)c1ccc2c(c1)nc(NCCc1ccccc1)c1ncncc12 | enzyme activity | inhibitor | radiometric | 1 µM | remaining activity | 18% |
| O=C(NCc1ncc(C(F)(F)F)cc1Cl)c1ccc2c(c1)C1(CCS(=O)(=O)CC1)[C@@H](C1CC1)N2S(=O)(=O)c1ccc(F)cc1 | cell-free assay | – | competition with immobilised ligand | 1 µM | remaining binding | 70% |
| O=C(O)c1ccc2c(c1)nc(Nc1ccccc1)c1ncncc12 | enzyme activity | inhibitor | radiometric | 1 µM | remaining activity | 11% |
| Cn1cc(Cl)c2c(Oc3c(F)cc(Nc4cc(Cl)nc(N)n4)cc3F)ccnc21 | cell-free assay | – | competition with immobilised ligand | 0.1 µM | remaining binding | 100% |
| O=C(O)c1ccc2c(c1)nc(Nc1ccc3ccccc3c1)c1ncncc12 | enzyme activity | inhibitor | radiometric | 1 µM | remaining activity | 1% |
